The sample as a whole holds a higher share of hits than the screen did.
A1 apoptosis 2: A1 inhibitors via caspase activation, primary screen, cell-based, luminescence, HTS, two replicates; MEF A1-2A-BIM cells, caspase-Glo luminescence, 3 h; percent of clofoctol response, DMSO zero; 24,000 tested, under 10 active; AID 2465, 2010; caspase activation, % (no concentration beside the values); in the data active = caspase activation above about 5.9%
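System: mouse embryonic fibroblasts co-expressing A1 and BIM (A1-2A-BIM), primed for A1 dependence; amount: 2500 cells/well; doses: 50 nL pinned compound; schedule: cells settled overnight, compound exposure 3 h at 37 °C, 5% CO2; detection: Caspase-Glo 3/7 luminescence, 1 h at room temperature; read-out: Caspase-3/7 activation, seen as rise in luminescence signal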
INS-1E rescue: protection of INS-1E cells from cytokine death, primary screen, ATP luminescence, single point; INS-1E cytokine-induced death, 48 h; normalised: neutral wells 0, positive control 100; protection from cytokine-induced ATP loss, % at 10 µM; 0.1% of 20,000 active;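 active = mean replicate protection from cytokine-induced ATP loss at least 50% and at least 75% of replicates each reaching 50%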
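assay system = INS-1E rat insulinoma cells | amount = 8000 cells per well | medium = phenol-red-free RPMI with 5% fetal bovine serum | doses = one compound concentration, pin transfer | timing = 48 h cytokine plus compound treatment, 10 min reagent incubation | also added = IL-1β, TNF-α and IFN-γ cytokine mix | signal = CellTiter-Glo luminescence measuring cellular ATP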
T cruzi HTS: inhibitors of intracellular Trypanosoma cruzi, primary screen, cell-based, plate reader, single point, set 2 | activity score (inhibition), % at 5.01 µM | 4.9% of 22,000 active | intracellular Trypanosoma cruzi in host cells; in the data active = activity score above about 55%;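 note: parasites and compound incubated about four days before reading; 0% = median of neutral control wells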
The depositor's hits bear a star; ? = inconclusive; . = no result given.

SMILES	A1 apoptosis 2	INS-1E rescue	T cruzi HTS
C[C@@H]1CN([C@@H](C)CO)C(=O)Cc2cc(N(C)C)ccc2O[C@@H]1CN(C)Cc1ccc(C(F)(F)F)cc1	1	-5	-18
C[C@@H]1CCCCO[C@@H](CN(C)Cc2ccc(C(F)(F)F)cc2)[C@@H](C)CN([C@H](C)CO)C(=O)c2cc(NC(=O)Nc3ccc(C(F)(F)F)cc3)ccc2O1	.	-2	72*
C[C@H](CO)N1C[C@H](C)[C@H](CN(C)S(=O)(=O)c2ccc(Cl)cc2)Oc2ccc(NS(=O)(=O)c3ccc(F)cc3)cc2C1=O	1	-16	63*
C[C@@H]1CN([C@H](C)CO)C(=O)c2cc(N(C)C)ccc2O[C@@H]1CN(C)Cc1ccc(C(=O)Nc2ccccc2N)cc1	.	63*	71*
C[C@H](CO)N1C[C@H](C)[C@H](CN(C)S(=O)(=O)c2cccc(F)c2)Oc2ncc(Br)cc2C1=O	.	.	20
[N-]=[N+]=Nc1ccc(NC(=O)c2ccccc2)cc1	-6	.	.
C[C@H](CO)N1C[C@H](C)[C@H](CN(C)Cc2ccc(F)cc2)Oc2ncc(C#Cc3ccccc3)cc2C1=O	1	.	.
C[C@H](CO)N1C[C@H](C)[C@H](CN(C)Cc2ccc(-c3ccccc3)cc2)Oc2ccc(NC(=O)Nc3ccccc3)cc2CC1=O	.	-16	?
COc1ccc(C#Cc2cnc3c(c2)C(=O)N([C@H](C)CO)C[C@H](C)[C@H](CN(C)Cc2ccccc2)O3)cc1OC	0	.	15
COC(=O)CCCCCCC(=O)NN	.	4	-27
C=CCOC(=O)[C@@H]1[C@H]2C(=O)O[C@H](c3ccccc3)[C@H](c3ccccc3)N2[C@H](c2ccc(OCCOC(=O)[C@@H]3C[C@@H]4C(=O)N[C@@H](Cc5ccccc5)C(=O)N4[C@@H]3c3cccc(OCCO)c3)cc2)[C@@]12C(=O)Nc1ccc(I)cc12	0	.	.
C[C@H]1CN([C@@H](C)CO)C(=O)c2cccc(NC(=O)CCCCCC(=O)Nc3ccccc3N)c2O[C@H]1CN(C)Cc1ccc(-c2ccccc2)cc1	1	-5	68*
C[C@@H]1CN([C@H](C)CO)C(=O)Cc2cc(NC(=O)Nc3cccc4ccccc34)ccc2O[C@@H]1CN(C)Cc1ccc(Oc2ccccc2)cc1	1	-16	69*
CC(C)=CCC[C@H](C)C/C=N/NC(=O)c1ccccn1	2	6	-9
O=C(CCCCCCC(=O)Nc1ccccc1O)N/N=C/c1ccc(-c2cccc(Cl)c2)o1	-1	.	.
Cc1ccc(/C=N/NC(=O)c2cccc(C(=O)NO)c2)o1	-1	-2	-9
C[C@H]1CN([C@@H](C)CO)C(=O)c2cccc(NC(=O)Nc3ccc4c(c3)OCO4)c2O[C@H]1CN(C)Cc1ccc(C(F)(F)F)cc1	0	-11	26
C[C@@H]1CN([C@H](C)CO)C(=O)c2cc(NC(=O)Nc3ccc(C(F)(F)F)cc3)ccc2O[C@@H]1CN(C)Cc1ccccc1	-1	-31	14
C[C@@H]1CN([C@@H](C)CO)C(=O)Cc2cc(NS(=O)(=O)c3ccc(Cl)cc3)ccc2O[C@@H]1CN(C)Cc1ccc(C(F)(F)F)cc1	0	-20	58*
C[C@@H]1CN([C@@H](C)CO)C(=O)c2cc(NC(=O)Nc3ccc(C(F)(F)F)cc3)ccc2O[C@@H](C)CCCCO[C@@H]1CN(C)S(=O)(=O)c1cccs1	-1	.	.
O=C(CCCCCCC(=O)Nc1ccccc1O)N/N=C\c1ccc2ccccc2n1	0	4	12
Cc1ccc(S(=O)(=O)N(C)C[C@H]2Oc3ccc(NS(=O)(=O)c4ccc(F)cc4)cc3CC(=O)N([C@H](C)CO)C[C@@H]2C)cc1	-1	.	.
C[C@H](CO)N1C[C@H](C)[C@H](CN(C)C)Oc2ncc(-c3cccc(C(F)(F)F)c3)cc2C1=O	1	.	81*
[N-]=[N+]=Nc1ccccc1C[C@]1(C(=O)NCCN2CCOCC2)N=C(c2ccc(OCCCO)cc2)O[C@H]1c1ccccc1	0	.	.
C=CCN1C(=O)[C@]2(O[C@H](CCO)[C@@H]([Si](C)(C)c3ccc(OC)cc3)[C@@H]2C)c2cc(I)ccc21	9.0*	.	.
C[C@H](CO)N1C[C@H](C)[C@H](CN(C)C(=O)Nc2ccc(C(F)(F)F)cc2)Oc2ccc(NC(=O)Nc3cccc4ccccc34)cc2CC1=O	0	-19	9
COc1ccc(S(=O)(=O)N(C)C[C@@H]2Oc3ccc(NC(=O)Nc4ccc(C(F)(F)F)cc4)cc3CC(=O)N([C@@H](C)CO)C[C@H]2C)cc1	0	.	.
COc1ccc(S(=O)(=O)Nc2ccc3c(c2)CC(=O)N([C@H](C)CO)C[C@@H](C)[C@@H](CN(C)Cc2ccccc2)O3)cc1	0	-6	63*
O=C1c2ccccc2C(=O)N1CC1CCN(Cc2cccc(OCCO)c2)CC1	1	.	.

Compound activity from PubChem.
